Measured values reported in ChEMBL document CHEMBL1123863, “1-[[[5-(substituted phenyl)-2-oxazolyl]methylene]amino]-2,4- imidazolidinediones, a new class of skeletal muscle relaxants” (1987).

Legend:
Mus musculus = test: Highest tolerated dose (p.o.) in mice.; type: functional
Method in brief: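 Mice dosed orally with suspensions in 0.5% methylcellulose 4000 at 50, 200, 400 and 800 mg/kg. Muscle relaxation scored over a 2.0-h observation period on a 0 (none) to 4 (severe) scale. Acute toxicity followed for 72 h after dosing; highest tolerated oral dose given in mg/kg.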

Rattus norvegicus = test: Inhibition of gastrocnemius twitch tension after a cumulative dose of 36.6 mg/kg iv in rats.; type: functional; conditions: for inhibition in vivo at 36.6 mg/kg: Rattus norvegicus, Gastrocnemius, iv
Method in brief: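 Pithed rat gastrocnemius preparation: adult male Charles River rats (385–400 g), ether anesthesia, tracheotomy, pithed, artificially respired, bilaterally vagotomized. Tubocurarine chloride 0.075 mg/kg iv given for neuromuscular blockade, isolating direct muscle action. Compounds in tetrahydro-2-furanmethanol or DMSO, given iv as sequential 0.83, 2.5, 8.3, 25 mg/kg doses. Percent twitch tension inhibition read after the cumulative dose.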

Structure (SMILES) | HTD (Mus musculus) [mg/kg] | Inhibition (Rattus norvegicus) [%] | inhibition in vivo at 36.6 mg/kg (Rattus norvegicus) [%]
O=C1CN(/N=C/c2ncc(-c3ccccc3)o2)C(=O)[N-]1.[Na+] | 200 | -49 | –
O=C1CN(/N=C/c2ncc(-c3ccc(Cl)c(Cl)c3)o2)C(=O)[N-]1.[Na+] | >800 | -71 | –
COc1ccc(-c2cnc(/C=N/N3CC(=O)NC3=O)o2)cc1 | >800 | -47 | –
O=C1CN(/N=C/c2ncc(-c3ccccc3[N+](=O)[O-])o2)C(=O)N1 | >800 | – | 0
Cc1ccc(-c2cnc(/C=N/N3CC(=O)[N-]C3=O)o2)cc1.[Na+] | >800 | -62 | –
O=C1CN(/N=C/c2ncc(-c3ccc(Cl)cc3)o2)C(=O)[N-]1.[Na+] | 400 | -81 | –
O=C1CN(/N=C/c2ncc(-c3cccc(C(F)(F)F)c3)o2)C(=O)[N-]1.[Na+] | 50 | -69 | –
O=C1CN(/N=C/c2ncc(-c3cccc(Cl)c3)o2)C(=O)[N-]1.[Na+] | 400 | – | -42
O=C1CN(/N=C/c2ncc(-c3ccc(Br)cc3)o2)C(=O)[N-]1.[Na+] [AZUMOLENE SODIUM] | 400 | -83 | –
O=C1CN(/N=C/c2ccc(-c3ccc([N+](=O)[O-])cc3)o2)C(=O)[N-]1.[Na+] [DANTROLENE SODIUM] | >400 | – | -80
O=C1CN(/N=C/c2ncc(-c3ccc([N+](=O)[O-])cc3)o2)C(=O)N1 | >800 | -86 | –
O=C1CN(/N=C/c2ncc(-c3ccc(Cl)cc3)o2)C(=O)N1 | >800 | -80 | –
O=C1CN(/N=C/c2ncc(-c3ccccc3)o2)C(=O)N1 | >800 | -41 | –
O=C1CN(/N=C/c2ncc(-c3ccc(Br)cc3)o2)C(=O)N1 [AZUMOLENE] | >800 | -82 | –
O=C1CN(/N=C/c2ncc(-c3ccc(F)cc3)o2)C(=O)N1 | >800 | -70 | –
O=C1CN(/N=C/c2ncc(-c3ccc(F)cc3)o2)C(=O)[N-]1.[Na+] | 400 | -75 | –
O=C1CN(/N=C/c2ncc(-c3ccc(Cl)c(Cl)c3)o2)C(=O)N1 | >800 | -82 | –
O=C1CN(/N=C/c2ncc(-c3ccc([N+](=O)[O-])cc3)o2)C(=O)[N-]1.[Na+] | >800 | -84 | –
COc1ccc(-c2cnc(/C=N/N3CC(=O)[N-]C3=O)o2)cc1.[Na+] | >800 | -58 | –
Cc1ccc(-c2cnc(/C=N/N3CC(=O)NC3=O)o2)cc1 | >800 | -65 | –
O=C1CN(/N=C/c2ncc(-c3cccc(C(F)(F)F)c3)o2)C(=O)N1 | 400 | -56 | –
